The source of these data is ChEMBL document CHEMBL3272274, “Optical resolution of (+/-)-2,5-dimethyl-2'-hydroxy-9alpha- and -9beta-propyl-6,7-benzomorphans and their pharmacological properties” (J Med Chem, 1976).

Active and inactive are the calls of the source. No cut-off for these calls is given here.

Series [1] deals with Mus musculus. Description: Analgesic activity in po dosed mouse by Nilsen assay. It is filed as functional. The method, boiled down:
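Mouse analgesia by the Nilsen test with oral dosing. The ED50 is reported in mg/kg with confidence limits in parentheses.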

The subject of series [2] is Mus musculus. Put plainly: Analgesic activity in sc dosed mouse by Nilsen assay. It is filed as functional.
Series [3] relates to Mus musculus. Put plainly: Analgesic activity in sc dosed mouse by Eddy hot-plate assay. It is filed as functional. A general note: In hot-plate and tail-flick tests a longer latency is read as antinociception.
Series [4] deals with Rhesus monkey. Description: Physical dependence capacity in monkey assessed as single dose suppression of morphine withdrawal syndrome at 0.5 to 16 mg/kg. Particulars: in vivo. It is filed as ADME, organism-based, Macaca mulatta. Also noted: dose 0.5-16 mg/kg.
Series [5] concerns Rhesus monkey. Put plainly: Physical dependence capacity in monkey assessed as precipitation of morphine-induced abstinence at 10 mg/kg. The note with it: in vivo. It counts as ADME, organism-based, Macaca mulatta. Also noted: dose 10 mg/kg.
Series [6] deals with Rhesus monkey. Put plainly: Toxicity in monkey assessed as muscle rigidity at 10 mg/kg for 1 to 2 hrs. It counts as organism-based, Macaca mulatta, Muscle tissue. Also on record: dose 10 mg/kg. Particulars: in vivo.
Series [7] concerns Rhesus monkey. Description: Physical dependence capacity in monkey assessed as precipitation of morphine withdrawal syndrome at 5 to 10 mg/kg. Also on record: dose 5-10 mg/kg. Particulars: in vivo. It counts as ADME, organism-based, Macaca mulatta.
Series [8] has as its system Rhesus monkey. Description: Physical dependence capacity in monkey assessed as single dose suppression of morphine withdrawal syndrome at 5 to 10 mg/kg. It counts as ADME, organism-based, Macaca mulatta. Also noted: dose 5-10 mg/kg. The note with it: in vivo.
Series [9] concerns Rhesus monkey. Put plainly: Toxicity in monkey assessed as restlessness at 10 mg/kg for 1 to 2 hrs. The note with it: in vivo. It counts as organism-based, Macaca mulatta. Also noted: dose 10 mg/kg.
The test system of series [10] is Rhesus monkey. Put plainly: Toxicity in monkey at 0.5 to 16 mg/kg. It counts as organism-based, Macaca mulatta. Also on record: dose 0.5-16 mg/kg. The note with it: in vivo.
The test system of series [11] is Rhesus monkey. Description: Toxicity in monkey assessed as apprehensive behavior at 10 mg/kg for 1 to 2 hrs. It counts as organism-based, Macaca mulatta. Also on record: dose 10 mg/kg. The note with it: in vivo.
Series [12] concerns Rhesus monkey. Put plainly: Toxicity in monkey assessed as increase spontaneous movement at 10 mg/kg for 1 to 2 hrs. Particulars: in vivo. It counts as organism-based, Macaca mulatta. Also noted: dose 10 mg/kg.
Series [13] concerns Rhesus monkey. Description: Physical dependence capacity in monkey assessed as precipitation of morphine-induced abstinence at 0.5 to 16 mg/kg. It is filed as ADME, organism-based, Macaca mulatta. Also on record: dose 0.5-16 mg/kg. The note with it: in vivo.
The test system of series [14] is Rhesus monkey. Description: Toxicity in monkey assessed as piloerection at 10 mg/kg for 1 to 2 hrs. Particulars: in vivo. Also noted: dose 10 mg/kg. It is filed as organism-based, Macaca mulatta.
Series [15] has as its system Rhesus monkey. Description: Toxicity in monkey assessed as tremors at 10 mg/kg for 1 to 2 hrs. Also noted: dose 10 mg/kg. It is filed as organism-based, Macaca mulatta. The note with it: in vivo.
For series [16], the system named is Rhesus monkey. Description: Toxicity in monkey assessed as pupil dilation at 10 mg/kg for 1 to 2 hrs. It is filed as organism-based, Macaca mulatta. Also noted: dose 10 mg/kg. The note with it: in vivo.
Series [17] has as its system Mus musculus. Description: Toxicity in mouse at 20 to 40 mg/kg, sc. It is filed as organism-based. Also noted: dose 20-40 mg/kg, route subcutaneous. The note with it: in vivo.
Series [18] concerns Rhesus monkey. Put plainly: Toxicity in monkey assessed as irritable behavior at 10 mg/kg for 1 to 2 hrs. It counts as organism-based, Macaca mulatta. Also on record: dose 10 mg/kg. The note with it: in vivo.
The subject of series [19] is Mus musculus. Put plainly: Analgesic activity mouse at 20 to 40 mg/kg, sc by Eddy hot-plate assay. It is filed as functional, organism-based. The method, boiled down:
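Mouse analgesia by the Eddy hot-plate assay with subcutaneous injection. The ED50 is expressed with 95% SE limits.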

In series [20] the test system is Rhesus monkey. Put plainly: Toxicity in monkey assessed as head tremor at 10 mg/kg. It is filed as organism-based, Macaca mulatta. Also noted: dose 10 mg/kg. Particulars: in vivo.
The subject of series [21] is Rhesus monkey. Description: Toxicity in monkey assessed as vomiting at 1 to 4 mg/kg for 24 hrs. It is filed as organism-based, Macaca mulatta. Also noted: dose 1-4 mg/kg. Particulars: in vivo.
The subject of series [22] is Rhesus monkey. Description: Physical dependence capacity in monkey assessed as single dose suppression of morphine withdrawal syndrome at 1 to 16 mg/kg. The note with it: in vivo. Also on record: dose 1-16 mg/kg. It counts as ADME, organism-based, Macaca mulatta.
Series [23] deals with Rhesus monkey. Description: Toxicity in monkey assessed as severe retching at 1 to 4 mg/kg for 24 hrs. It counts as organism-based, Macaca mulatta. Also noted: dose 1-4 mg/kg. Particulars: in vivo.
The test system of series [24] is Rhesus monkey. Description: Toxicity in monkey assessed as gazing behavior at 10 mg/kg. It counts as organism-based, Macaca mulatta. Also on record: dose 10 mg/kg. Particulars: in vivo.
For series [25], the system named is Rhesus monkey. Put plainly: Physical dependence capacity in monkey assessed as single dose suppression of morphine withdrawal syndrome at 2.5 to 10 mg/kg. It counts as ADME, organism-based, Macaca mulatta. Also on record: dose 2.5-10 mg/kg. The note with it: in vivo.
The test system of series [26] is Mus musculus. Put plainly: Toxicity in mouse at 50 mg/kg, sc. It is filed as organism-based. Also on record: dose 50 mg/kg, route subcutaneous. The note with it: in vivo.
Series [27] deals with Rhesus monkey. Put plainly: Toxicity in monkey assessed as depression at 1 to 16 mg/kg for 24 hrs. It is filed as organism-based, Macaca mulatta. Particulars: in vivo. Also on record: dose 1-16 mg/kg.
Series [28] has as its system Rhesus monkey. Put plainly: Toxicity in monkey assessed as myoclonic jerks at 6 mg/kg, sc. Also noted: dose 6 mg/kg, route subcutaneous. Particulars: in vivo. It counts as organism-based, Macaca mulatta.
Series [29] has as its system Mus musculus. Description: Toxicity in mouse at 16 mg/kg, sc. It is filed as organism-based. Also on record: dose 16 mg/kg, route subcutaneous. The note with it: in vivo.
Series [30] concerns Rhesus monkey. Description: Physical dependence capacity in monkey assessed as precipitation of morphine withdrawal syndrome at 0.5 to 16 mg/kg. Particulars: in vivo. Also on record: dose 0.5-16 mg/kg. It counts as ADME, organism-based, Macaca mulatta.
The test system of series [31] is Rhesus monkey. Put plainly: Toxicity in monkey at 16 mg/kg. It is filed as organism-based, Macaca mulatta. Also on record: dose 16 mg/kg. The note with it: in vivo.
Setting [32] is: Mus musculus, sc, read-out: ED50.

Take `COc1ccc2c3c1O[C@H]1C(=O)CC[C@@]4(O)[C@@H](C2)N(C)CC[C@]314` [OXYCODONE]: in the series on Mus musculus [1], the ED50 (as a rule, the dose that gives a 50% effect, or the effect in half of the subjects) amounted to 1.3 mg/kg.

For the molecule `C=CCN1CC[C@]23c4c5ccc(O)c4O[C@H]2[C@@H](O)C=C[C@H]3[C@H]1C5.Cl` [NALORPHINE HYDROCHLORIDE], the ED50 was 4.8 mg/kg in the series on Mus musculus [2] (setting [32]) and 36.4 mg/kg in the series with Mus musculus [3] (setting [32]).

With `CCC[C@H]1[C@H]2Cc3ccc(O)cc3[C@]1(C)CCN2C.O=C(O)C(O)c1ccccc1`, the Activity entry with Rhesus monkey [4] is recorded as “Non-toxic”; in the series on Rhesus monkey [5] it was “Non-toxic”; in the series on Rhesus monkey [6] it was “Toxic”; with Rhesus monkey [7], “Non-toxic”; in the series with Rhesus monkey [8] it was “Non-toxic”; with Rhesus monkey [9], “Toxic”. The Activity entry in the series with Rhesus monkey [10] was “Non-toxic”; with Rhesus monkey [11], “Toxic”; with Rhesus monkey [12], “Toxic”; with Rhesus monkey [13] it was “Non-toxic”; in the series on Rhesus monkey [14] it was “Toxic”; in the series with Rhesus monkey [15] it was “Toxic”. The Activity result in the series with Rhesus monkey [16], with Mus musculus [17] and in the series with Rhesus monkey [18] was “Toxic” throughout. In addition, the figures for the ED50 with Mus musculus [2] (setting [32]) and with Mus musculus [3] (setting [32]) were 1.2 mg/kg and 1.1 mg/kg, respectively.

For the molecule `CCC[C@H]1[C@H]2Cc3ccc(O)cc3[C@]1(C)CCN2C` [listing 1 of 2 here], the result in the series with Mus musculus [19] was inactive.

In the series with Mus musculus [1], `COc1ccc2c3c1O[C@H]1[C@@H](O)C=C[C@H]4[C@@H](C2)N(C)CC[C@@]341` [CODEINE] displayed a median effective dose (ED50) of 21.4 mg/kg.

On to `CCC[C@@H]1[C@H]2Cc3ccc(O)cc3[C@]1(C)CCN2C.Cl`, for which the Activity result with Rhesus monkey [20] is recorded as “Toxic”; in the series with Rhesus monkey [21] it was “Toxic”; in the series on Rhesus monkey [22], “Toxic”; in the series on Rhesus monkey [23], “Toxic”; in the series with Rhesus monkey [24] it was “Toxic”; in the series on Rhesus monkey [25] it was “Non-toxic”. The Activity result in the series on Mus musculus [26] and in the series with Rhesus monkey [27] was “Toxic” each time. Also, the median effective dose (ED50) in the series with Mus musculus [1] came to 7.26 mg/kg; in the series on Mus musculus [2], 0.35 mg/kg; in the series with Mus musculus [3], 0.3 mg/kg.

With `CN1CC[C@]23c4c5ccc(O)c4O[C@H]2[C@@H](O)C=C[C@H]3[C@H]1C5.Cl` [MORPHINE HYDROCHLORIDE], the ED50 in the series on Mus musculus [2] (setting [32]) turned out to be 0.8 mg/kg; in the series on Mus musculus [3] (setting [32]) it was 1.2 mg/kg.

On to `CCC[C@H]1[C@H]2Cc3ccc(O)cc3[C@]1(C)CCN2C` [listing 2 of 2 here], for which the Activity result in the series on Rhesus monkey [28] is “Toxic”. In addition, the ED50 in the series on Mus musculus [2] (setting [32]) is 1.8 mg/kg; in the series with Mus musculus [3] (setting [32]), 1.61 mg/kg.

For the molecule `CCC[C@@H]1[C@H]2Cc3ccc(O)cc3[C@]1(C)CCN2C.Cl` (racemic), the Activity result in the series with Mus musculus [29], in the series on Rhesus monkey [30] and in the series on Rhesus monkey [31] was “Non-toxic” each time. Moreover, the ED50 in the series on Mus musculus [2] (setting [32]) was 0.35 mg/kg; in the series on Mus musculus [3], 0.64 mg/kg.
